Drawing on ChEMBL document CHEMBL1153479, “C29 sterols with a cyclopropane ring at C-25 and 26 from the Vietnamese marine sponge Ianthella sp. and their anticancer properties” (Bioorg Med Chem Lett, 2009), this text covers IC50 and Activity for four molecules.

SMILES strings stand for the structures. Activity calls are given as the source filed them. The rule behind the calls is not given here.

The test system of one assay is U-937. Description: Cytotoxicity against human U937 cells by MTT assay. Format: functional, cell-based. The essentials: (§1)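 Cytotoxicity was read by MTT assay on human tumour lines: A549 lung, HT-29 colon, MCF-7 breast, SK-OV-3 ovary, and HL-60 and U937 leukaemia. Results are given as IC50 (μM), with values below 100 μM counted as active. A positive control was included.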
On the technique in general: Tetrazolium dyes change colour on reduction, which living cells bring about.

For assay [1], the system named is HL-60. Kind of assay: Cell cycle distribution in human HL60 cells assessed as cell cycle accumulation at sub-G1 phase at 21.3 uM after 12 hrs by flow cytometry. Format: functional. The essentials: (§2)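 HL-60 cells exposed for 6, 12 or 24 h, then washed twice in PBS and fixed in 70% ethanol (30 min, 4°C). After a PBS rinse they were stained in the dark with 50 μg/mL propidium iodide plus 50 μg/mL RNase A (30 min, 37°C). DNA content was read by flow cytometry, and the sub-G1 hypodiploid fraction was taken from the DNA histograms.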
(Flow cytometry measures light scatter and fluorescence of single cells or particles in a stream.)

In the next assay the test system is A549. Description: Cytotoxicity against human A549 cells by MTT assay. Format: functional, cell-based. Summed up:
as §1

Assay [2] has as its system HL-60. Description: Cytotoxicity against human HL60 cells by MTT assay. Format: functional, cell-based. The essentials: as §1
Assay [3] deals with HL-60. Description: Induction of apoptosis in human HL60 cells assessed as increase in number of apoptotic body with condensed and fragmented nuclei at 21.3 uM after 6 to 24 hrs by H33342 staining method. Format: functional, cell-based. The essentials:
(§3)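 HL-60 cells at 3×10^5 cells/mL were exposed for 6, 12 and 24 h, washed twice with PBS and stained with 1 mg/mL Hoechst 33342 (30 min, 37°C). Apoptotic bodies, seen as condensed and fragmented nuclei, were scored by fluorescence microscopy at ×400.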

Another assay relates to SK-OV-3. Description: Cytotoxicity against human SKOV3 cells by MTT assay. Format: functional, cell-based. Summed up:
as §1

Assay [4] relates to HL-60. Description: Cell cycle distribution in human HL60 cells assessed as cell cycle accumulation at sub-G1 phase at 21.3 uM after 6 hrs by flow cytometry. Format: functional. Summed up:
as §2

In assay [5] the test system is HL-60. Kind of assay: Cell cycle distribution in human HL60 cells assessed as cell cycle accumulation at sub-G1 phase at 21.3 uM after 24 hrs by flow cytometry. Format: functional. The essentials:
as §2

In the next assay the test system is HT-29. Kind of assay: Cytotoxicity against human HT-29 cells by MTT assay. Format: functional, cell-based. The essentials:
as §1

A further assay has as its system MCF7. Description: Cytotoxicity against human MCF7 cells by MTT assay. Format: functional, cell-based. The essentials: as §1
Assay [6] concerns HL-60. Kind of assay: Cell cycle distribution in human HL60 cells assessed as cell cycle accumulation at sub-G1 phase at 19.9 uM after 12 hrs by flow cytometry. Format: functional. The essentials: as §2
For assay [7], the system named is HL-60. Description: Induction of apoptosis in human HL60 cells assessed as increase in number of apoptotic body with condensed and fragmented nuclei at 19.9 uM after 6 to 24 hrs by H33342 staining method. Format: functional, cell-based. Summed up: as §3
Assay [8] relates to HL-60. Kind of assay: Cell cycle distribution in human HL60 cells assessed as cell cycle accumulation at sub-G1 phase at 19.9 uM after 24 hrs by flow cytometry. Format: functional. The essentials:
as §2

Assay [9] has as its system HL-60. Kind of assay: Cell cycle distribution in human HL60 cells assessed as cell cycle accumulation at sub-G1 phase at 19.9 uM after 6 hrs by flow cytometry. Format: functional. The essentials:
as §2

The subject of assay [10] is HL-60. Description: Induction of apoptosis in human HL60 cells assessed as increase in number of apoptotic body with condensed and fragmented nuclei at 21.5 uM after 6 to 24 hrs by H33342 staining method. Format: functional, cell-based. Summed up: as §3
Assay [11] concerns HL-60. Kind of assay: Cell cycle distribution in human HL60 cells assessed as cell cycle accumulation at sub-G1 phase at 21.5 uM after 24 hrs by flow cytometry. Format: functional. The essentials: as §2
The subject of assay [12] is HL-60. Description: Cell cycle distribution in human HL60 cells assessed as cell cycle accumulation at sub-G1 phase at 21.5 uM after 6 hrs by flow cytometry. Format: functional. Summed up: as §2
In assay [13] the test system is HL-60. Description: Cell cycle distribution in human HL60 cells assessed as cell cycle accumulation at sub-G1 phase at 21.5 uM after 12 hrs by flow cytometry. Format: functional. The essentials:
as §2

As usually defined, the IC50 is the concentration needed to halve the response being measured. Read a low IC50 as greater potency in that assay. Take `CC(CCC(C)C1CCC2C3CC4OC45CC(O)CCC5(C)C3CCC12C)C1CC1C` (stereo unspecified): the IC50 in the assay with U-937 worked out at 19.9 µM; in the assay with A549, 9.8 µM; in the assay with HL-60 [2], 21.3 µM; with SK-OV-3, 22.6 µM; in the assay with HT-29, 69.9 µM; in the assay with MCF7 it was 19.4 µM. Moreover, the Activity in the assay on HL-60 [1] was 24.92%; in the assay on HL-60 [4], 11.8%; in the assay on HL-60 [5] it was 51.33%. The result in the assay with HL-60 [3] was Active.

Regarding `O=C1c2c(O)ccc(O)c2C(=O)c2c(NCCNCCO)ccc(NCCNCCO)c21` [MITOXANTRONE], the IC50 in the assay with U-937 was 6.2 µM; with A549 it was 8 µM; in the assay with HL-60 [2], 6.3 µM; in the assay on SK-OV-3, 9.8 µM; with HT-29, 8.7 µM; in the assay on MCF7, 7.1 µM.

As to `C[C@H](CC[C@@H](C)[C@H]1CC[C@H]2[C@@H]3CC(=O)C4=CC(=O)CC[C@]4(C)[C@H]3CC[C@]12C)[C@@H]1C[C@H]1C`, the IC50 was 22.1 µM in the assay on U-937; 8.4 µM in the assay with A549; 19.9 µM with HL-60 [2]; 16.2 µM in the assay on SK-OV-3; 48.2 µM with HT-29; 17.8 µM with MCF7. Moreover, the Activity with HL-60 [6] was determined as 21.85%; with HL-60 [8], 48.83%; in the assay on HL-60 [9], 11.19%. Moreover, the outcome with HL-60 [7] was Active.

For `C[C@H](CC[C@@H](C)[C@H]1CC[C@H]2[C@@H]3CC=C4C[C@@H](O)CC[C@]4(C)[C@H]3CC[C@]12C)[C@@H]1C[C@H]1C` [PETROSTEROL], the IC50 in the assay on U-937 was determined as 18.7 µM; in the assay on A549, 11.5 µM; with HL-60 [2], 21.5 µM; in the assay on SK-OV-3, 19.8 µM; in the assay on HT-29, 46.5 µM; with MCF7, 16.4 µM. For the same molecule, in the assay with HL-60 [10], the result was Active. Further, the Activity in the assay on HL-60 [11] was determined as 52.58%; with HL-60 [12] it was 12.61%; in the assay on HL-60 [13], 27.4%.
